How the values were obtained:
[1] = target: T1, Aromatase (Homo sapiens, UniProt P11511); assay: Inhibition of human placental aromatase Cytochrome P450 19A1; none
T1 sequence (P11511 whole entry): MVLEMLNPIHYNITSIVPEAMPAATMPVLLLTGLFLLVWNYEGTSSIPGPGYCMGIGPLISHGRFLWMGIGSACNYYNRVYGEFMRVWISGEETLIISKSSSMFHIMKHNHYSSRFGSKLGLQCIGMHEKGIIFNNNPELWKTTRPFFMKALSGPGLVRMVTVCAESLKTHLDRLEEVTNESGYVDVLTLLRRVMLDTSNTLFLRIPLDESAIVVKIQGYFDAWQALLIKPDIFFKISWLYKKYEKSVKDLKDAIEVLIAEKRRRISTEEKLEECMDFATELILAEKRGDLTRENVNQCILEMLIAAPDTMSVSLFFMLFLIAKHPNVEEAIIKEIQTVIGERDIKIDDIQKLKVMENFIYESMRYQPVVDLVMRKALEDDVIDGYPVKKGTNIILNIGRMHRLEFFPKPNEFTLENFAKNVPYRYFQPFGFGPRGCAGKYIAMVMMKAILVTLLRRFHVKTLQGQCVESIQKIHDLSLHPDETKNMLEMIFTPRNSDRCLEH

[2] = target: T2, Cholesterol side-chain cleavage enzyme, mitochondrial (Bos taurus, UniProt P00189); assay: Inhibition of bovine cholesterol side-chain cleavage desmolase, cytochrome P450 11A1; none; conditions: cattle
T2 sequence (P00189 whole entry): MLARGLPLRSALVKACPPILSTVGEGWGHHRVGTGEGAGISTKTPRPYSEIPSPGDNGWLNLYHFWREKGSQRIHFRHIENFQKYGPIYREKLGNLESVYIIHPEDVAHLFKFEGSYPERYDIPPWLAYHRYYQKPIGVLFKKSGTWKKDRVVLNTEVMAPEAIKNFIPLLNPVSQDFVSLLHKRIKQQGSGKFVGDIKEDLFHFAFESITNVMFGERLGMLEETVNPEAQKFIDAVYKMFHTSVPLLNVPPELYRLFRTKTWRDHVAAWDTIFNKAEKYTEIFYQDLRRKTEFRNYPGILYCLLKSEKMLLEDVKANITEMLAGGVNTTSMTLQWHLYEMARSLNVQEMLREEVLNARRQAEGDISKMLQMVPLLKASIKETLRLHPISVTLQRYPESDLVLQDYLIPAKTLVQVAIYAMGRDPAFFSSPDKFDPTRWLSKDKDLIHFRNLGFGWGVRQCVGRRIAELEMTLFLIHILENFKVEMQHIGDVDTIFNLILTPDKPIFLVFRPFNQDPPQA
In short: (§1)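 Enzyme source was the mitochondrial fraction of bovine adrenal cortex, stored at -70 °C. Substrate [14C]cholesterol; [14C]isocaproic acid released was measured. Inhibitors were added in 10 μL ethanol (ethanol alone in controls) to a 1.0 mL assay and preincubated 5 min at 30 °C. The reaction was started with 1 mg mitochondrial protein and sampled at 2, 4 and 6 min. Result given as % of control rate; apparent Ki from Lineweaver-Burk plots.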

[3] = target: T2, Cholesterol side-chain cleavage enzyme, mitochondrial; assay: (§2) Inhibition of bovine cholesterol side-chain cleavage desmolase, cytochrome P450 11A1; parameters: concentration or dose not given beside the values; conditions: cattle; in short: as §1
[4] = target: T2, Cholesterol side-chain cleavage enzyme, mitochondrial; assay: as §2; conditions: cattle; in short: as §1

For `CCC1(c2ccc(N)c(O)c2)CCC(=O)NC1=O` (stereo not drawn), which Inhibition [1] is on record?
The Inhibition was “Not Active”.

What about the Inhibition [2] of the same compound?
Its Inhibition is “Not Active”.

For `CCC1(c2ccc(N)cc2)CC(N)C(=O)NC1=O` (stereo not drawn), which Inhibition [3] is on record?
The Inhibition was 45%.

`CCC1(c2ccc(N)cc2)CCC(=O)N(N)C1=O` (stereo not drawn) was tested. Which Inhibition [3] did it give?
Its Inhibition is 50%.

Which Inhibition [1] does the source give for `CCC1(c2ccc(NC(C)=O)cc2)CCC(=O)NC1=O` (stereo not drawn) here?
The Inhibition was “Not Active”.

And the Inhibition [2]?
The Inhibition was “Not Active”.

With `CCC1(c2cccc(N)c2)CCC(=O)NC1=O` (stereo not drawn) as the compound, how does the Inhibition [4] read?
The Inhibition was 13%.

Which Inhibition [3] does the source give for `CCC1(c2ccc(NC=O)cc2)CCC(=O)NC1=O` (stereo not drawn) here?
Its Inhibition is 12%.

Which Inhibition [1] does the source give for `CCC1(c2ccc(O)c([N+](=O)[O-])c2)CCC(=O)NC1=O` (stereo not drawn) here?
The Inhibition was “Not Active”.

What about the Inhibition [2] of the same compound?
Its Inhibition is “Not Active”.

With `CCC1(c2ccc(O)c(N)c2)CCC(=O)NC1=O` (stereo not drawn) as the compound, how does the Inhibition [1] read?
Its Inhibition is “Not Active”.

What about the Inhibition [3] of the same compound?
The Inhibition was 35%.

For `CCC1(c2ccc([N+](=O)[O-])cc2)CCC(=O)NC1=O` (stereo not drawn) [4-NITROGLUTETHIMIDE], which Inhibition [3] is on record?
Its Inhibition is 20%.

For `CCC1(c2ccc(N)cc2)CCC(=O)NC1=O` (stereo not drawn) [AMINOGLUTETHIMIDE], which Inhibition [3] is on record?
Its Inhibition is 85%.

What does the source list for `CCC1(c2ccccc2)CCC(=O)NC1=O` (stereo not drawn) [GLUTETHIMIDE]?
Inhibition [1]: Not Active; Inhibition [2]: Not Active

`CCC1(c2ccc(O)cc2)CCC(=O)NC1=O` (stereo not drawn) [P-HYDROXYGLUTETHIMIDE] was tested. Which Inhibition [1] did it give?
Its Inhibition is “Not Active”.

What about the Inhibition [2] of the same compound?
Its Inhibition is “Not Active”.
